Data reported in ChEMBL document CHEMBL4270657, “Efficient synthesis of new phenanthridine Wnt/β-catenin signaling pathway agonists” (Eur J Med Chem, 2018).
Activity calls are given as the source filed them. No cut-off for these calls is given here.

Key:
HEK293 [1] = assay: Activation of Wnt/beta-catenin signaling pathway (unknown origin) expressed in HEK293 cells harboring pEGFP-C1/TOP Flash/LacZ at 5 to 20 uM in Wnt3a conditioned medium after 6 hrs by luciferase reporter gene assay; type: cell-based; details: Homo sapiens
Procedure, shortened: (§1)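 HEK293T cells in DMEM with 10% heat-inactivated FBS, 37°C, 5% CO2. Cells in 24-well plates were transfected with 250 ng plasmid per well (20 ng TOPFlash, 25 ng EGFP-C1, LacZ filler). 18 h later they were treated in Wnt3a CM or control CM for 6 h. Lysate GFP fluorescence was read first, then luciferase luminescence.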

HEK293 [2] = assay: Activation of Wnt/beta-catenin signaling pathway (unknown origin) expressed in HEK293 cells harboring pEGFP-C1/TOP Flash/LacZ in Wnt3a conditioned medium after 6 hrs by luciferase reporter gene assay; type: cell-based; details: Homo sapiens; procedure, shortened: as §1
Axin-1 (Mus musculus) = Axin-1 (Mus musculus) (UniProt O35625); assay: Inhibition of HLY179 binding to mouse His6-tagged AXIN DAX domain expressed in Escherichia coli at 80 uM after 1 to 2 hrs by Western blot analysis
Sequence of Axin-1 (Mus musculus) (O35625 whole entry, the tested form may be a part): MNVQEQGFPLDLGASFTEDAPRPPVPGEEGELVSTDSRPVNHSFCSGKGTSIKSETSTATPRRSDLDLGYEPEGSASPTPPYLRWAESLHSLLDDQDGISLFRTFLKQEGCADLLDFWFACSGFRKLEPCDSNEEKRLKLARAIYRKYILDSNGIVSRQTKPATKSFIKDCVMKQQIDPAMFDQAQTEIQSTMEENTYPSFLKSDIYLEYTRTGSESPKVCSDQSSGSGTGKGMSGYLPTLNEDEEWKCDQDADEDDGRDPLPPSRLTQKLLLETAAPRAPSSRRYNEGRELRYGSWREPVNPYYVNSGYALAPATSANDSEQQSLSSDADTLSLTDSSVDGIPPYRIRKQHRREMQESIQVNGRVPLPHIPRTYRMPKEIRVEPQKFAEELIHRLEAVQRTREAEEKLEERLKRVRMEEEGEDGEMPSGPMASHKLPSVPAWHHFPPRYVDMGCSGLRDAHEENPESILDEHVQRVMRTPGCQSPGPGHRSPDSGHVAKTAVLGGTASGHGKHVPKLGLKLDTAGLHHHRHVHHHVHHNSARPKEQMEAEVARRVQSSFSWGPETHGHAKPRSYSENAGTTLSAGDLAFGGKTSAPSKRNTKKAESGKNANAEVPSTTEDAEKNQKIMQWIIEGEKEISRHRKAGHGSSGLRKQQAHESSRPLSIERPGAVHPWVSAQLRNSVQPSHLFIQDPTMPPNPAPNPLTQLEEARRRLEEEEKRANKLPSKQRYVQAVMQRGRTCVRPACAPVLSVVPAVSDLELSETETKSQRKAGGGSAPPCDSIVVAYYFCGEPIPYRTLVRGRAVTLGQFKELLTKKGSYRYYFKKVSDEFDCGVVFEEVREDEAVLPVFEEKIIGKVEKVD

HEK293 [3] = assay: Activation of Wnt/beta-catenin signaling pathway (unknown origin) expressed in HEK293 cells harboring pEGFP-C1/TOP Flash/LacZ in Wnt3a conditioned medium assessed as increase in AXIN2 gene expression at 0.5 to 5 uM after 6 hrs by luciferase reporter gene assay; type: cell-based; details: Homo sapiens
Procedure, shortened: (§2)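 HEK293T cells were treated with compound plus control or Wnt3a CM for 6 h. Total RNA was extracted with TRIzol and reverse-transcribed with oligo(dT) priming. Transcripts were quantified by PCR with target primers (DKK1 given) and GAPDH primers as reference.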

HEK293 [4] = assay: Activation of Wnt/beta-catenin signaling pathway (unknown origin) expressed in HEK293 cells harboring pEGFP-C1/TOP Flash/LacZ in Wnt3a conditioned medium assessed as increase in DKK1 gene expression at 0.5 to 5 uM after 6 hrs by luciferase reporter gene assay; type: cell-based; details: Homo sapiens; procedure, shortened: as §2

Structure (SMILES) | Activity (HEK293 [1]) | CD (HEK293 [2]) | inhibition (Axin-1 (Mus musculus)) | Activity (HEK293 [3]) | Activity (HEK293 [4])
CCN1Cc2cc(OC)c(OC)cc2-c2cccc(C)c21 | Active | 5 µM |  |  | 
Cc1cc(COc2ccccc2)nn1C | Active |  |  |  | 
CCN1Cc2cc(OC)ccc2-c2cccc(C)c21 | Active |  | Active |  | 
c1ccc(OCc2cccnc2)cc1 | Active |  |  |  | 
CCN1Cc2cc(OCc3cccnc3)c(OCc3cccnc3)cc2-c2cccc(C)c21 |  | 5 µM | Active |  | 
CCN1Cc2cc(OCc3cccnc3)ccc2-c2cccc(C)c21 |  | 1.5 µM |  |  | 
CCN1Cc2cc(OCc3cc(C)nn3C)c(OCc3cc(C)nn3C)cc2-c2cccc(C)c21 |  | 0.15 µM | Active | Active | Active
Cc1cc(COc2ccccc2)n(C)n1 | Active |  |  |  | 
CCN1Cc2cc(OCc3cc(C)n(C)n3)ccc2-c2cccc(C)c21 |  | 3 µM | Active | Active | Active
COc1ccc2c(c1)CN(C)c1c(C)cccc1-2 |  |  | Active |  | 
CCN1Cc2cc(OCc3cc(C)nn3C)ccc2-c2cccc(C)c21 |  | 0.5 µM | Active |  | 
